Measurements collected from several papers.
Each line is one published result; the experiments were not run side by side.
MTNR1B: Melatonin receptor type 1B (MTNR1B, Homo sapiens, UniProt P49286)

For `C=C1CC[C@@H]2[C@](C)(CO)[C@H](O)CC[C@@]2(C)[C@@H]1CCC1=CCOC1=O`, the Ki was 1.5 µM (UDP-glucuronosyltransferase 2B7 (UGT2B7, Homo sapiens, UniProt P16662); enzyme activity, inhibitor; pH 7.4).
The Kd of `Cc1cc2nc3c(=O)[nH]c(=O)nc-3n(C[C@H](O)[C@H](O)[C@H](O)COP(=O)(O)OP(=O)(O)OC[C@H]3O[C@@H](n4cnc5c(N)ncnc54)[C@H](O)[C@@H]3O)c2cc1C` is reported as 23.7 µM (Protein PRRC2C (Homo sapiens, UniProt Q9Y520); binding; lysate).
The EC50 of `O=C(NCCc1cccc2ccccc12)C1CCC1` is reported as 1660 nM (MTNR1B; cAMP, agonist, TR-FRET).
With `CCCCN1CCC(COC(=O)c2ccc(N)c(OCF)c2)CC1` the Ki was greater than 10 µM (5-hydroxytryptamine receptor 1B (HTR1B, Homo sapiens, UniProt P28222); cell-free assay, radioligand).
`COc1ccc2[nH]cc(CCNC(C)=O)c2c1I` gave an EC50 of 229 nM (MTNR1B; cAMP, agonist, TR-FRET).
The Kd of `CC1(C)[C@@H](O)CC[C@]2(C)[C@H]3C(=O)C=C4[C@@H]5C[C@@](C)(C(=O)O)CC[C@]5(C)CC[C@@]4(C)[C@]3(C)CC[C@@H]12` is reported as 25 µM (Peroxiredoxin-1 (PRDX1, Homo sapiens, UniProt Q06830); binding, SPR).
The Kd of `Cc1cc(Nc2cc3ncccc3c(N[C@@H]3C[C@H]4CC[C@@H](C3)N4CCC#N)n2)n[nH]1` is reported as 0.096 µM (Death-associated protein kinase 1 (DAPK1, Homo sapiens, UniProt P53355); binding, competition with immobilised ligand).
With `CCC(=O)NC1Cc2ccccc2C(c2ccccc2)C1` (centres unmarked) the EC50 was 1.58 nM (MTNR1B; GTPγS binding, agonist, radiometric; cell membranes).
The Kd of `C=CC(=O)Nc1cccc(CN2C(=O)N(c3c(Cl)c(OC)cc(OC)c3Cl)Cc3cnc(NCCCCN(CC)CC)nc32)c1` is reported as 0.16 µM (Mitogen-activated protein kinase 7 (MAPK7, Homo sapiens, UniProt Q13164); binding, competition with immobilised ligand).
The Kb of `CC(=O)NCCc1c(Cc2ccccc2)[nH]c2ccccc12` is reported as roughly 100 nM (MTNR1B; cAMP, antagonist, TR-FRET).
With `O=C(O)CC[C@@H](O)C(=O)O` the Kd was roughly 67 µM (Protein phosphatase 3 catalytic subunit alpha (PPP3CA, Homo sapiens, UniProt Q08209); binding, SPR).
For `COc1ccc2c(c1)C(=O)C1(Cc3ccccc3C1)O2`, the Ki was 100 µM (Peptidyl-prolyl cis-trans isomerase NIMA-interacting 1 (PIN1, Homo sapiens, UniProt Q13526); enzyme activity, inhibitor).
For `CC(=O)c1cc([N+](=O)[O-])c(Sc2cccc(Cl)c2Cl)s1`, the EC50 was greater than 50000 nM (Cathepsin D (CTSD, Homo sapiens, UniProt P07339); enzyme activity, inhibitor).
With `CC(C)c1ccc(CNc2cccc(-c3nnc[nH]3)c2)cc1` the Ki was 3.72 µM (MTNR1B; cell-free assay).
